Assay outcomes: PubChem, The Scripps Research Institute Molecular Screening Center
NPY Y1 blocker – NPY-Y1 (human) receptor antagonism; HEK293-CNG Y1 cells, membrane potential fluorescence; NPY at EC95, then isoproterenol; inhibition, % at 3.6 µM; hit rate 1% among 200,000;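 active means inhibition above the campaign mean inhibition of all tested compounds plus 3 SD, cut at about 20% in these data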;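 further: 0% = DMSO wells given NPY plus isoproterenol and 100% = isoproterenol alone without NPY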
Target sequence (P25929 whole entry, looked up): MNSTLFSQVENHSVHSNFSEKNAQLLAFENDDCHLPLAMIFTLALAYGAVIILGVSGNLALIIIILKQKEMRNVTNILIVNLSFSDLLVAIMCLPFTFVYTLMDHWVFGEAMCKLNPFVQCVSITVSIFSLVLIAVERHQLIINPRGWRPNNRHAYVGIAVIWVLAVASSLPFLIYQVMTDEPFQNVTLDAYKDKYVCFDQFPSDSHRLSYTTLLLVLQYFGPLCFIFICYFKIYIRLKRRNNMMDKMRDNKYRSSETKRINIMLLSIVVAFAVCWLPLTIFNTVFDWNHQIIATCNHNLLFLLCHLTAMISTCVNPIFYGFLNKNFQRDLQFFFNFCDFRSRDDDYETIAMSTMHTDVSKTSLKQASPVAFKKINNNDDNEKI
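System: HEK293 cells with Y1 receptor plus CNG channel / Probe or stimulus: NPY 25 nM then isoproterenol 1 µM plus Ro 20-1724 25 µM / Compound: one concentration, 3.6 µM, in 0.4% DMSO / Schedule: compound incubation 1 h at room temperature, readout 45 min post-stimulation / Measured by: membrane potential fluorescence / Read-out: % inhibition of NPY effect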
NPY-Y1 PAM-ag – human NPY-Y1 potentiation or agonism, primary screen. NPY-Y1 expressing cells, potentiator/agonist activation. P25929. activation, % at 3.6 µM. hit rate 0.37% among 220,000; in the data active means activation above about 33%, passing the limit was not always enough;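 further: cells stimulated with NPY at EC10 then isoproterenol at EC100; 0% = low agonist plus stimulus and 100% = saturating agonist plus stimulus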
NPY2 pot ag – potentiates or activates human NPY-Y2 receptor; P49146; cells expressing NPY-Y2, potentiator/agonist read-out; activation, % at 3.6 µM; hit rate 0.45% among 220,000; in the data active means activation above about 27%;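 further: cells stimulated with NPY near EC25 plus isoproterenol at EC100; 0% = vehicle plus submaximal agonist and 100% = vehicle plus saturating agonist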
NPY Y2 blocker – blocks the human neuropeptide Y Y2 receptor | NPY-Y2 expressing cells, antagonist mode | P49146 | inhibition, % at 2.7 µM | hit rate 0.99% among 140,000;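 further: 0% = vehicle with agonist challenge and 100% = reference antagonist with challenge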
NPY1 antag conf – human NPY-Y1 antagonism, confirmation | shares compounds with NPY Y1 blocker | HEK293-CNG NPY-Y1, membrane potential fluorescence, cAMP; NPY challenge against isoproterenol-raised cAMP | inhibition, % at 3.6 µM | hit rate 21% among 1,200 | AID 1254; in the data active means inhibition above about 20%;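 further: 0% = vehicle with agonist plus stimulus and 100% = stimulus alone without agonist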
NPY2 antag ctr – antagonizes human NPY-Y2, counter-screen to NPY-Y1 antagonists. hit rate 28% among 1,200. inhibition, % at 3.6 µM. shares compounds with NPY Y1 blocker. HEK293 NPY-Y2 CNG membrane potential fluorescence, antagonism; cells given NPY, then isoproterenol. AID 1255;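 further: 0% = DMSO with agonist challenge and 100% = reference antagonist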
* hit, by the source's call; · = not tested or not shown. Compounds with a hit are over-represented: about 1.9% of the library has one in this group of screens. Unless noted, no stated cut-off is given here; in the data, active means inhibition above about 17%; inactive means the rest.

SMILES	NPY Y1 blocker	NPY-Y1 PAM-ag	NPY2 pot ag	NPY Y2 blocker	NPY1 antag conf	NPY2 antag ctr
Cc1ccc(OCC(O)CN2CCN(c3ccccc3)CC2)cc1 (stereo not given)	6	-15	-22	10	·	·
COc1ccc(N=c2oc3cc(O)ccc3cc2C(=O)NCC2CCCO2)cc1 (stereo not given)	33*	-17	-9	17	11	6
CCOC(=O)C1(Cc2ccccc2)CCN(Cc2cccn2-c2nccs2)CC1	29*	-33	-10	·	12	22*
O=C(Cn1ccc(C(F)(F)F)n1)N=Nc1c(O)[nH]c2ccccc12	38*	-2	-46	·	36*	40*
O=C(c1cnn2c(C(F)(F)F)cc(-c3ccco3)nc12)N1CCCCCC1	1	-19	-28	5	·	·
CN(c1ccccc1C(=O)NC1CC2CCC1C2)S(=O)(=O)c1ccccc1 (stereo not given)	6	-22	-1	2	·	·
CCOC(=O)C(=CNc1cccnc1Oc1ccc(C)c2c1CCC2)C(=O)OCC	·	1	3	·	·	·
Cc1ccc2[nH]c3c(N4CCN(Cc5ccc6c(c5)OCO6)CC4)ncnc3c2c1	-8	-4	6	2	·	·
O=c1ccc(/C=C/c2ccccc2)nn1Cc1ccccc1Cl	4	-21	-3	8	·	·
O=C1CC(NNc2ccccc2)C(=O)N1c1ccc(N2CCCCC2)cc1 (stereo not given)	3	6	-7	·	·	·
Cc1cc(C)cc(NC(=O)c2oc3ccccc3c2COc2ccccc2)c1	23*	-31	-18	-1	5	12
COc1ccccc1CCNC(=O)c1nc(-c2cccs2)no1	24*	-11	-18	·	8	5
CC(=O)c1c(OC(=O)c2ccc(C)cc2)c2ccccc2n1C	34*	-30	-27	15	13	13
Cn1c(SCc2cc(=O)[nH]c3ccccc23)nnc1-c1ccc(Br)cc1	2	15	-7	2	·	·
Cn1c(=O)[nH]c(=O)c2c1nc(N1CCCCCC1)n2CCOc1ccccc1	3	3	11	·	·	·
Cc1c(O)c(CN2CCCC2)cc2c3c(c(=O)oc12)CCC3	-1	-6	4	1	·	·
O=S(=O)(Nc1nc2ccccc2nc1N1CCN(c2ccccc2)CC1)c1ccc(F)cc1	-3	10	11	3	·	·
C(=C\c1ccccc1)/CN1CCN(c2ncnc3c2oc2ccccc23)CC1	26*	6	-26	14	11	16
COc1cccc(C(C(=O)NC2CCCC2)N(CC2CCCO2)C(=O)Cc2cccs2)c1 (stereo not given)	26*	12	-10	·	8	8
N#Cc1nc(COc2ccccc2)oc1N1CCC(Cc2ccccc2)CC1	32*	-72	-24	13	21*	21*
OCC1(Cc2ccccc2Cl)CCN(C/C=C/c2ccccc2)CC1	27*	-22	-29	·	15	12
C=CCNC(=O)c1ccc2c(=O)n(CCCN3CCCC3=O)c(=S)[nH]c2c1	5	1	-3	·	·	·
CC(=O)Nc1ccc(C)c(NS(=O)(=O)c2cccc(C(F)(F)F)c2)c1	·	17	-4	·	·	·
COc1ccc(NC(=O)NC23CC4(C)CC(C)(CC(C)(C4)C2)C3)cc1	-1	-9	-4	0	·	·
COc1ccc(NC2=NCC(Cc3ccc(Br)cc3)S2)cc1 (stereo not given)	5	-36	8	4	·	·
SMILES	NPY Y1 blocker	NPY-Y1 PAM-ag	NPY2 pot ag	NPY Y2 blocker	NPY1 antag conf	NPY2 antag ctr
CCOC(=O)c1[nH]c(C=O)c(C(=O)OCC)c1C	-8	14	-1	·	·	·
COc1ccc(C(C)(C)C)cc1S(=O)(=O)N1CCC(C(N)=O)CC1	23*	-4	-4	-1	0	0
c1ccc(CN(Cc2cccs2)C(c2cccs2)c2nnnn2C2CCCC2)cc1 (stereo not given)	21*	-15	-18	16	17	6
CCN(CC)CCNC(=S)NC(=O)c1cn(-c2ccccc2)nc1-c1ccc(OC)cc1	26*	-43	-43	·	17	32*
CCc1[nH]nc2c1C(c1cccc(OC(=O)N3CCOCC3)c1)C(C#N)=C(N)O2 (stereo not given)	11	-2	4	5	·	·
O=C1NC(=O)C(CC(=O)N(Cc2cccs2)C2(C(=O)NC3CCCC3)CCCCC2)N1 (stereo not given)	11	-35	-16	3	·	·
C=C(C)C1Cc2c(C)nn(-c3cc(C)c4ccccc4n3)c2C1 (stereo not given)	1	-8	-9	5	·	·
COc1ccc(-c2cc(-c3n[nH]c(=S)n3-c3ccccc3Cl)[nH]n2)cc1	42*	-32	-19	·	47*	73*
COc1ccc(-c2ccc(C(=O)O)c(=O)[nH]2)cc1	-3	-8	6	·	·	·
Cc1ccc(-c2noc(COc3ccccc3C)n2)cc1	22*	-13	-2	14	9	13
S=c1nc[nH]c2c1[nH]c1ccccc12	39*	-19	-21	2	4	2
Cc1ccc(C(C)C)c(OCc2n[nH]c(=S)o2)c1	23*	-9	-23	·	6	10
COc1cccc(CC2(CO)CCCN(Cc3c(C)cc(C)cc3-n3cccn3)C2)c1 (stereo not given)	38*	-37	-39	·	24*	20*
O=C(Nc1cccc(Cl)c1)N(Cc1nc2ccccc2c(=O)[nH]1)Cc1cccs1	6	-12	4	1	·	·
O=C(C[n+]1cc(-c2ccccc2)n2c1CCCCC2)c1ccc(Br)cc1	42*	-9	-9	·	22*	19*
CC1CCCN(C(=O)CSc2nnc3n(C4CCCC4)c(=O)c4ccccc4n23)C1 (stereo not given)	-6	53	19	0	·	·
CCN(CC)S(=O)(=O)c1ccc2[nH]cc(C(=O)NCCN3CCCCCC3)c(=O)c2c1	21*	-19	-8	-2	0	1
Cc1ccc(S(=O)(=O)N(Cc2cc3ccccc3[nH]c2=O)c2cccc(C)c2)cc1	·	19	-13	·	·	·
COc1ccccc1N1C(=O)CC(Sc2n[nH]c(-c3cccc(C)c3)n2)C1=O (stereo not given)	1	5	-4	2	·	·
CCCC(c1nnnn1Cc1cccs1)N1CCN(C2CCCC2)CC1 (stereo not given)	25*	-8	3	15	5	3
O=C1C(Nc2ccccc2)=C(N2CCCCC2)C(=O)c2ccccc21	3	-20	2	1	·	·
CCN(CC)Cc1cc(CCNC(=O)c2ccc(Cl)cc2)ccc1O	4	4	0	4	·	·
CCN(CC)S(=O)(=O)c1cccc(-c2nnc(SCCOc3ccccc3)o2)c1	24*	-60	-20	15	13	10
Cc1ccc(-c2cc(C(F)F)n3ncc(C(=O)NN4CCCCC4)c3n2)cc1	4	2	-12	·	·	·
O=C(NCCc1c[nH]c2ccccc12)C(=O)NCC(c1ccco1)N1CCN(c2ccccc2F)CC1 (stereo not given)	0	22	-12	-1	·	·
Cn1c(-c2ccc3c(c2)OCO3)cnc1NCc1ccccc1Cl	12	-7	-2	·	·	·
CCOC(=O)C(CO)(NC(C)=O)C(=O)OCC	25*	0	-13	11	9	7
Cc1c(C(=O)N2CCOCC2)[nH]c2c1C(=O)CC(c1ccccc1Cl)C2 (stereo not given)	24*	-13	-12	5	3	18*
